# Shown are actives, neighbours in structure and some others; about 4.5% of the full set was active somewhere.
# CHO parental Ca – counter-screen: ATP calcium response change in parental CHO cells; parental CHO-K1, ATP-induced calcium, Fluo-8 fluorescence; inhibition, % at 5.6 µM; 330,000 compounds, 0.63% hits;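 active = inhibition above that plate's mean sample inhibition plus 3 SD, cut at about 26% in these data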
#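 test system = CHO parental line | reagent = ATP stimulus | measured by = intracellular calcium via Fluo-8 no-wash fluorescent dye | control set = ATP and no-ATP DMSO wells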
# OX1R antag-1 – blocks the human orexin 1 receptor; 330,000 compounds, 0.43% hits; CHO/OX1R cells, Fluo-8 calcium fluorescence, orexin A; inhibition, % at 5 µM; AID 434989; O43613;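 active = inhibition above its plate's threshold, mean inhibition of all tested compounds on the plate plus 3 SD, cut at about 37% in these data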
# Target sequence (O43613 whole entry, looked up): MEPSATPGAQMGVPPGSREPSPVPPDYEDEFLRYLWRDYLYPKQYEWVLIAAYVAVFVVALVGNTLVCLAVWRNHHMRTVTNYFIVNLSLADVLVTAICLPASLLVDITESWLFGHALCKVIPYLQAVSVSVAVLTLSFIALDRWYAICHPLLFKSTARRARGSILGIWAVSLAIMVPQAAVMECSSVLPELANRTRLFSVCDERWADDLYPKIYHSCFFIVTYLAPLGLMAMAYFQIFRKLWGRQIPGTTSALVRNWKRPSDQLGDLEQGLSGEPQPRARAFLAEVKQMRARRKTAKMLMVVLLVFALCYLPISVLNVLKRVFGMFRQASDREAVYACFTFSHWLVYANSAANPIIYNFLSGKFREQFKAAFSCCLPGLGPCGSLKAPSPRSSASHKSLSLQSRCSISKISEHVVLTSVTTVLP
# OX1R antag-2 – OX1R (human) antagonism; O43613; OX1R-expressing cells, FRET antagonist read-out; inhibition, % at 6.6 µM; 330,000 compounds, 1.8% hits; AID 485270; in the data active = inhibition mostly above about 38%, no sharp cut-off; inactive = mostly below about 40%
# TAAR1 antag – human TAAR1 antagonism; Q96RJ0; CHO RD-HGA16 TAAR1, Fluo-8 calcium fluorescence, antagonist; inhibition, % at 3 µM; 360,000 compounds, 1.5% hits; AID 624466;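 active = inhibition above a per-plate cutoff, the mean inhibition of test compounds on that plate plus 3 SD, cut at about 49% in these data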
#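 Test system – hTAAR1-expressing CHO RD-HGA16 cells, Gα16-coupled · Also added – β-PEA at EC80 concentration, post-compound challenge · Compound – 3 µM, single point · Incubation – dye loading 75 min at 37 °C, then 30 min room temperature · Measured by – Fluo-8 intracellular calcium dye fluorescence, real-time kinetic reads · Benchmarks – vehicle and agonist controls · Replicates – singlicate, one well per test compound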
# GPR7 antag – antagonists of human GPR7 (neuropeptides B/W receptor 1) | P48145 | GPR7-expressing cells, fluorescence antagonist assay | inhibition, % at 4.4 µM | 290,000 compounds, 1.1% hits | AID 1861; in the data active = inhibition above about 16%, passing the limit was not always enough;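 also: cells stimulated with the agonist NPW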
# TAAR1 agonist – agonists of human TAAR1 | Q96RJ0 | CHO RD-HGA16 TAAR1, Fluo-8 calcium fluorescence; vehicle wells 0%, saturating PEA agonist 100% | activation, % at 3 µM | 360,000 compounds, 0.99% hits | AID 624467;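 active = activation above the mean activation of all test compounds in the run plus 3 SD, cut at about 38% in these data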
#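 Repeats: no replicates (n 1) | Material: CHO-derived RD-HGA16 cells with stable Gα16 and human TAAR1 | Technique: Kinetic Fluo-8 calcium fluorescence | Schedule: 17-24 h seeding, 75 min 37 °C dye, 30 min RT | Evaluation: % activation from peak over basal fluorescence ratio, DMSO-to-PEA scaled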
# OX1R Ca confirm – confirmation of human orexin 1 receptor antagonists. shares compounds with OX1R antag-1. CHO/OX1R cells, orexin A calcium Fluo-8 fluorescence. inhibition, % at 5 µM. 1,100 compounds, 38% hits; in the data active = inhibition above about 29%
# CHO Ca counter – counter-screen: parental CHO calcium response change, triplicate; parental CHO-K1, ATP-induced calcium, Fluo-8 fluorescence; inhibition, % at 5.6 µM; AID 492965; shares compounds with OX1R antag-1; 1,100 compounds, 9.3% hits;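 active = inhibition above a per-plate limit, the mean inhibition of that plate's test compounds plus 3 SD, cut at about 25% in these data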
# Numbers stand for hits; – = inactive; · = no result shown.
SMILES,CHO parental Ca,OX1R antag-1,OX1R antag-2,TAAR1 antag,GPR7 antag,TAAR1 agonist,OX1R Ca confirm,CHO Ca counter
CCC(C)NS(=O)(=O)c1ccc(S(=O)(=O)N(CC(=O)Nc2ccccc2)Cc2ccco2)cc1 (configuration not stated),–,49,–,–,–,–,–,–
OCCNCc1ccc(-c2ccccc2)cc1,–,–,–,–,–,–,·,·
COc1ccccc1CNC(=O)C1CCN(S(=O)(=O)c2ccc3c(c2)NC(=O)CO3)CC1,–,–,–,–,–,–,·,·
COc1ccc(-c2ccc(C(=O)Nc3ccc(Cl)cc3)c3occc23)c(C)c1,·,·,·,–,·,–,·,·
CCOc1ccc(N2C(=O)CC(SC(=NC)Nc3cccc(OC)c3)C2=O)cc1 (configuration not stated),–,–,–,–,–,–,·,·
CCNC(=S)N(Cc1ccc2c(c1)OCO2)C1CC(=O)N(c2ccc(F)cc2)C1=O (configuration not stated),–,57,–,–,–,–,–,–
CCN1C(=O)/C(=C/C=C2/Sc3ccccc3N2CCO)SC1=S,–,–,–,–,–,–,–,25
COCC(=O)Nc1cc(C(=O)NCC(C)C)ccc1Cl,–,–,–,–,–,–,–,–
CCN1CCN(C(=O)c2ccc3c(=O)n(CCc4ccccc4)c(=O)[nH]c3c2)CC1,–,–,–,·,–,·,·,·
O=C(/C=C/c1ccc(S(=O)(=O)NCc2ccco2)cc1)NCc1cccc(Cl)c1,–,54,–,–,–,–,–,–
Nc1nc2c(Br)ccc(Br)c2cc1C(=O)NCc1cccc2ccccc12,·,·,·,–,·,–,·,·
CCc1nc2ccc(C(=O)N(C)Cc3ccco3)cn2c1N(CC)Cc1cccc(Br)c1,·,·,·,–,·,–,·,·
CC(C)n1c(CN2CCN(C(=O)c3ccco3)CC2)nc2c1c(=O)n(C)c(=O)n2C,–,–,–,–,–,–,·,·
Cc1ccc(OCCC(=O)OCC(=O)c2ccc3c(c2)NC(=O)CO3)cc1,–,–,–,–,·,–,–,–
Cc1oc(-c2cccc3ccccc23)nc1CN1CCN(c2ncnc3ccccc23)CC1,–,–,–,57,–,–,–,–
Cc1c(/C=N/NC(=O)c2cccnc2)c2ccccn2c1C(=O)c1ccc(F)cc1,–,–,–,·,–,·,·,·
c1ccc2c(c1)oc1c(Nc3ccc4c(c3)OCO4)ncnc12,–,–,–,–,–,–,·,·
O=C(Nc1ccc(Cc2ccncc2)cc1)c1cccc([N+](=O)[O-])c1,–,–,–,–,–,–,·,·
CCc1nc2ccc(C(=O)NCc3ccc4c(c3)OCO4)cn2c1N(CC)Cc1cccc(Br)c1,·,·,·,–,·,–,·,·
CN(C)S(=O)(=O)c1ccc(-c2csc(N/N=C/c3ccco3)n2)cc1,–,–,–,79,–,–,70,–
O=S1(=O)N[C@@H](Cc2ccccc2)COc2cc(NC3CC3)ccc21,·,·,·,–,·,–,·,·
COc1c(C)cc(Br)cc1C(=O)Nc1ccc(Cc2ccncc2)cc1,–,–,–,–,–,–,–,–
CCCCS(=O)(=O)N1CCCc2nc(C)c(C)cc21,·,·,·,–,·,–,·,·
CN(C)c1ccccc1-c1cc(NC=O)c2ncc(-c3cccc(C(F)(F)F)c3)n2c1,·,·,·,–,·,–,·,·
O=C(/C=C(\Nc1cc(Cl)c(F)c(Cl)c1)c1ccccc1)c1ccccc1,·,·,·,–,·,–,·,·
CC(C)NC(=O)C1C(c2ccc(C(F)(F)F)cc2)=Nc2ccccc2N1C(=O)c1cccc(C(F)(F)F)c1 (configuration not stated),·,·,·,–,·,–,·,·
Cc1ccc(S(=O)(=O)N2CCOCC2)cc1NC(=O)COC(=O)CCc1c[nH]c2ccccc12,–,–,–,–,·,–,–,–
O=C(NCc1ccccc1)C(c1ccco1)N1CCN(CCN2CCOCC2)CC1 (configuration not stated),·,·,·,–,·,–,·,·
CN1CCN(CCCNC(=O)c2ccc(/C=C3\Sc4ccccc4N(Cc4ccccc4F)C3=O)cc2)CC1,·,·,·,–,–,–,·,·
CN(C(=O)Cn1cnc2ccccc2c1=O)C1CCS(=O)(=O)C1 (configuration not stated),–,–,–,–,·,–,·,·

# Screens deposited in PubChem by The Scripps Research Institute Molecular Screening Center.
